A selection: hits, their analogues and other compounds. The true share with any hit is near 1.7%.
Casp6 inh: human caspase-6 inhibitors, primary screen, biochemical, VEID-R110 fluorescence, single point, set 2 | P55212 | purified caspase-6, Z-VEID-R110 cleavage fluorescence | inhibition, % at 12.5 µM | actives 0.53% (n = 350,000) | AID 686996, 2013;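 active = mean inhibition across replicates at least about 35%, with every replicate also reaching that limit, limit read from the data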;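 note: 0% = median of neutral control wells and 100% = no fluorescence left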
SUMO1-SIM PPI: modulators of SUMO1 protein-protein interactions, primary screen, biochemical, uHTS; SUMO1 binding to a labelled peptide, TR-FRET, 1 h; inhibition, % at 20 µM; actives 0.33% (n = 360,000); AID 602429, 2012; in the data active = inhibition above about 37%
STEP block: STEP phosphatase inhibitors, primary screen, biochemical, fluorescence intensity, uHTS. Tyrosine-protein phosphatase non-receptor type 5 (Homo sapiens), P54829. recombinant STEP, OMFP fluorogenic substrate. inhibition, % at 20 µM. actives 0.25% (n = 360,000). AID 588621, 2011;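 active = inhibition at 20 µM, scaled per plate between control wells, above about 37%, limit read from the data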;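 note: 0% = DMSO with enzyme and substrate and 100% = substrate only without enzyme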
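Material: STEP (striatal-enriched tyrosine phosphatase) enzyme, cell-free; Compound dosing: 20 µM single dose in 1% DMSO; Technique: fluorescence read at 480 nm ex / 540 nm em; Times: reaction 20 min, ambient temperature; Medium: 50 mM Bis-Tris pH 6.0 with 2.5 mM DTT and 0.005% Tween 20; Also added: OMFP at 25 µM.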
LMPTP inh: LMPTP phosphatase inhibitors, primary screen, biochemical, fluorescence intensity, uHTS; Low molecular weight phosphotyrosine protein phosphatase (Homo sapiens), P24666; recombinant LMPTP-A, OMFP fluorogenic substrate; inhibition, % at 20 µM; actives 0.22% (n = 360,000);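 active = compounds that cut the enzyme signal by at least half of the control window in the single-dose screen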;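 note: plate controls were DMSO wells with enzyme plus substrate for no effect and substrate without enzyme for full effect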
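Test system: LMPTP-A phosphatase enzyme. Amount: LMPTP-A at 0.625 nM final in the reaction. Reagent: OMFP substrate, 400 µM final. Times: 50 min at room temperature. Signal: endpoint fluorescence intensity from OMFP dephosphorylation. Read-out basis: % inhibition. Benchmarks: no-enzyme and uninhibited controls.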
Scp-1 inhibitor: Scp-1 phosphatase inhibitors, primary screen, biochemical, colorimetric, uHTS. Carboxy-terminal domain RNA polymerase II polypeptide A small phosphatase 1 (Homo …. Recombinant Scp1, phosphopeptide, malachite green phosphate absorbance. inhibition, % at 20 µM. actives 0.88% (n = 340,000). AID 493091, 2011;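 active = inhibition above about 50% at 20 µM, limit read from the data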;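 note: plate controls were DMSO wells with enzyme for no effect and wells lacking enzyme for full effect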
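System: truncated SCP-1 phosphatase (76-261aa); medium: Tris acetate buffer pH 5.5 with MgCl2 and Tween-20; incubation: 45 min room-temperature reaction, 5 min colour, 30 min stabiliser; compound: single 20 µM dose, 1% DMSO; reagent: Phosphorylated 17-residue peptide substrate; read-out: % inhibition at 20 µM; technique: colorimetric free-phosphate detection, absorbance 630 nm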
DNMT1 inh: human DNMT1 methyltransferase inhibitors, primary screen, biochemical, molecular beacon, fluorescence, HinP1I cleavage, uHTS; DNA (cytosine-5)-methyltransferase 1 (Homo sapiens), P26358; inhibition (reported as % activation of signal), % at 10 µM; actives 0.83% (n = 360,000); AID 588458, 2011; in the data active = inhibition above about 50%
Target sequence (P26358 504-1616 limits assumed): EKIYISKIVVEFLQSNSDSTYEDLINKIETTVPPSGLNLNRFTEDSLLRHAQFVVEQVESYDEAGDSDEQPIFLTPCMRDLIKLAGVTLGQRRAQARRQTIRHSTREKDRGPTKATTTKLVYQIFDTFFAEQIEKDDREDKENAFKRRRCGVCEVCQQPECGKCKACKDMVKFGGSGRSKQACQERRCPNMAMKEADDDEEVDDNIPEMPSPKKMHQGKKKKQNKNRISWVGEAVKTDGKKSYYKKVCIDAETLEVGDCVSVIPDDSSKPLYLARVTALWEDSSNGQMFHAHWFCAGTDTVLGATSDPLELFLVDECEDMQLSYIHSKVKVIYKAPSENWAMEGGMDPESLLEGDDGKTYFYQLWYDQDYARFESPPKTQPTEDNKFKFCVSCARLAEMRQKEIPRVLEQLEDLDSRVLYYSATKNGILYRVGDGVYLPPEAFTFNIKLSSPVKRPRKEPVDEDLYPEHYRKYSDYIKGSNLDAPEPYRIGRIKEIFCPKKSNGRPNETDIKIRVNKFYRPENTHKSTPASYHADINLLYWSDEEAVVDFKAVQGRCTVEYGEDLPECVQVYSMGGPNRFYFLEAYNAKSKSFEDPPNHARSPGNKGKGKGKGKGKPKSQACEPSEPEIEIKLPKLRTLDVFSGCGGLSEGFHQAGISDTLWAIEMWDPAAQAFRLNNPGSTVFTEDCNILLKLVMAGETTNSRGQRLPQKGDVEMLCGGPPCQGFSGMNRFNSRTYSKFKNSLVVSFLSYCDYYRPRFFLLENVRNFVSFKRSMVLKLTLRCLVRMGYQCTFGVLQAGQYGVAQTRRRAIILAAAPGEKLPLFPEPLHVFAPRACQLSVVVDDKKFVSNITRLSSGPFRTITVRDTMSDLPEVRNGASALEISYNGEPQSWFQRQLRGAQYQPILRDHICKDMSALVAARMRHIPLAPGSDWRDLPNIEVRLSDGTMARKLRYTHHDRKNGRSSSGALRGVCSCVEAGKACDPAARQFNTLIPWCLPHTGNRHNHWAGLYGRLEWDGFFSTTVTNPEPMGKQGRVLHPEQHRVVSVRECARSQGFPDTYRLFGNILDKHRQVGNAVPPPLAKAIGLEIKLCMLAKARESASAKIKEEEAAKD
STEP conf: STEP phosphatase inhibitor hit confirmation, biochemical, fluorescence intensity, single concentration; shares compounds with STEP block; recombinant STEP, OMFP fluorogenic substrate; inhibition, % at 20 µM; actives 32% (n = 520); AID 623866, 2012; call rule not given here;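 note: 0% = enzyme with substrate plus DMSO and 100% = substrate without enzyme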
* = called active by the depositor; . = no result given.

SMILES	Casp6 inh	SUMO1-SIM PPI	STEP block	LMPTP inh	Scp-1 inhibitor	DNMT1 inh	STEP conf
Cc1cc(C)cc(NC(=O)C2CCCN2S(=O)(=O)c2ccc3c(c2)n(C)c(=O)c(=O)n3C)c1 (stereo not given)	1	3	0	-1	-16	-1	.
Cc1ccc(/C=C2/NC(=O)N(Cc3ccc(Br)cc3)C2=O)o1	.	-8	2	0	-5	-13	.
Cc1cc2cc(OCc3ccccc3)ccc2n1C	0	5	-2	2	-1	1	.
COCCCn1c2nc3ccccc3nc2c2c(=O)n(Cc3ccc(Cl)cc3)cnc21	1	-19	4	3	-2	-6	.
CC1(C)Cc2c(sc(N)c2C#N)C(C)(C)N1	3	4	44*	1	-3	-5	28
CCN(CC)C(=O)C(C)OC(=O)COc1ccc(Cl)cc1C (stereo not given)	.	4	2	-1	38	14	.
Cc1n[nH]c(=O)nc1NCc1ccc(Cl)cc1	.	-2	39*	-2	0	3	20
CN1CCN(C(=S)c2ccc(N(C)C)cc2)CC1	0	-1	83*	0	-2	0	27
COc1cc(NC(=S)N2CCN(C)CC2)c(OC)cc1Cl	3	2	42*	-3	-2	-5	28*
S=c1nc[nH]c2c1ncn2-c1ccc(Cl)cc1	2	5	86*	1	5	7	38*
Cn1c(=O)[nH]c(=O)c2c1nc(SCCN1CCCCC1)n2CCCc1ccccc1	.	-1	80*	1	-7	-1	46*
CN1CCN(C(=O)/C=C/c2ccc3c(c2)OCO3)CC1	1	-4	57*	-1	-2	4	-2
COc1ccc(-c2csc(N3CCC(C(N)=O)(N4CCCCC4)CC3)n2)cc1	.	-4	71*	1	-5	3	-2
O=S1OCCN1c1ccccc1 (stereo not given)	2	1	42*	-1	-2	1	31
Cc1ccc(NC(=O)c2ccc(-n3cccn3)c([N+](=O)[O-])c2)cc1	.	-23	-1	-1	-12	-6	.
Cc1ccc(NC(=O)Cn2cncc2-c2ccc([N+](=O)[O-])cc2)cc1C	.	-6	48*	32	49	50	14
COc1ccnc(CSC(N)=Nc2ccccc2OC)c1	.	-2	35*	1	-2	1	3
O=C(Nc1ccc(F)cc1)N[C@@H]1CC[C@@H](CC(=O)N2CCOCC2)O[C@H]1CO	0	.	.	.	.	.	.
CCc1ccc2c(c1)c(N=NC1=NC(=O)CS1)c(O)n2CC	.	-13	-2	-1	-13	4	.
CCCCNS(=O)(=O)c1cc(-c2nn(C)c(=O)c3ccccc23)ccc1C	36*	-4	58*	15	46	20	27
COc1cc(/C=C2\CC/C(=C\c3cc(OC)c(OC)c(OC)c3)C2=O)cc(OC)c1OC	0	-15	2	2	-3	-5	.
CC1(C)Cc2c(sc(NC(=O)C(=O)NCCCN3CCOCC3)c2C#N)CO1	1	-5	68*	-1	0	5	19
COc1ccc(N2CCN(c3nc4c(C)cccn4c(=O)c3C=C(C#N)C#N)CC2)cc1	0	2	63*	2	-9	0	6
S=C1NC(C23CC4CC(CC(C4)C2)C3)=CC(c2ccc3c(c2)OCO3)N1 (stereo not given)	-7	-6	62*	2	-2	-3	25*
S=C(c1ccc(Br)cc1)N1CCN(Cc2ccccc2)CC1	0	5	90*	2	-11	5	38*

High-throughput results as filed in PubChem.
